In BindingDB's records for doi:10.1016/j.bmcl.2007.03.101 (Eli Lilly, 2007):

Target: T1, 5-hydroxytryptamine receptor 1A (Homo sapiens, UniProt P08908)
T1 sequence (P08908 whole entry): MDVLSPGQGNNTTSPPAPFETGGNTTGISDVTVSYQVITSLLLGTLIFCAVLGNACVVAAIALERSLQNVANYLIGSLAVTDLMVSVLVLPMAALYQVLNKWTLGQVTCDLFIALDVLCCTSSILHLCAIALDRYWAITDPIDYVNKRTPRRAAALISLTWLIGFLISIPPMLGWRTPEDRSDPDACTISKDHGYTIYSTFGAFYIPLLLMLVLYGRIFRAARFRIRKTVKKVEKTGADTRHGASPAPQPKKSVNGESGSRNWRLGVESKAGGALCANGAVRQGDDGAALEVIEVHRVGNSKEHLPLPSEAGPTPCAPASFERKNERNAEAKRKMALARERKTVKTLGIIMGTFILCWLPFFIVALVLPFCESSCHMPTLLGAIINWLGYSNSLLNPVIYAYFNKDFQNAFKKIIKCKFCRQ
Experiment: Displacement of [3H]8-OH-DPAT from human 5HT1A expressed in LM(tk-) cells
Method in brief: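 Human 5-HT1A was cloned into L-M(tk-) cells, and membrane homogenates were prepared. Binding used [3H]-8-OH-DPAT as radioligand. Ki (nM) is the mean of runs in triplicate.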

Ki: 13 nM
SMILES: C[C@H]1CN(c2cccc3cc(F)ccc23)CCN1CC[C@H]1OCC2=CC(C(N)=O)=CCC21 (stereo partly drawn) [(1R)-1-(2-((S)-4-(6-fluoronaphthalen-1-yl)-2-methylpiperazin-1-yl)ethyl)-1,3,7,7a-tetrahydroisobenzofuran-5-carboxamide]
